Cneo AK release = causes C. neoformans cell lysis | adenylate kinase release luminescence, 4 h; normalised: neutral wells 0, clomiphene wells 100 | lysis activity, % at 15 µM | 0.2% of 360,000 active | AID 651654;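 active = mean lysis activity across replicates of at least 80%, whatever share of replicates individually reach that level; inactive = mean lysis activity below 80%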
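Assay system: log-phase C. neoformans yeast / Quantity: yeast cell density of 5 × 10^6 cells/mL / Medium: fresh YPD growth medium / Compound: single dose / Timing: static 4 h at 37 °C with compound, 1 h detection / Measured by: adenylate kinase release luminescence / Read-out: lysis from increased AK signal / Benchmarks: Clomiphene as positive lysis control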
Mot1-301 SUMO = SUMOylation pathway inhibition by Mot1-301 growth rescue. S. cerevisiae Mot1-301 growth rescue, ATP luminescence, 38.5C; percent above DMSO median, 100 means doubled. growth rescue, % at 18.8 µM. 1% of 320,000 active. AID 2716;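 active = every valid replicate shows activation above 250% relative to neutral control wells; inactive = the rest, any valid replicate at or below 250%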;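 also: OY570 slx delta 5 strain wells were the positive control but not used for scaling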
Statin myotox sup = suppression of simvastatin myotoxicity; rescue of ATP level, % at 7.49 µM; 0.78% of 330,000 active; AID 602340; C2C12 myotubes + simvastatin, ATP luminescence, 48 h; scaled: DMSO 0, geranylgeraniol control 100;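 active = mean ATP rescue above about 67%, or every replicate alone reaching that limit, limit read from the data, passing the limit was not always enough; inconclusive = no clear call, values can overlap the other calls; inactive = mean under the limit and some replicate under it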;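 also: myotubes were challenged with 10 µM simvastatin during compound exposure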
Mot1 SUMO dose = SUMO pathway inhibitors in yeast Mot1-301 growth. shares compounds with Mot1-301 SUMO. S. cerevisiae Mot1-301 galactose growth, ATP luminescence, 24 h; -100 = growth of slx-deleted rescue strain. growth activity, percent, % at 42 µM. 2,300 tested, under 10 active;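 active = Signal drops as the depositor expects, and the fitted half-maximal dose is no more than ten times the top valid tested dose; inconclusive = Poor fit, or a flat curve whose signal drops by 30% to 70%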;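 also: more negative values mean stronger growth rescue toward the control strain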
* hit, by the source's call; ? = inconclusive; . = no result shown; + = active, no number. Only some compounds are listed: those with a hit (about 1.5% of all), similar ones and a draw of the others.

SMILES	Cneo AK release	Mot1-301 SUMO	Statin myotox sup	Mot1 SUMO dose
Cc1nnc(SCC(=O)NC2CCCCC2)n1-c1ccccc1	1	.	-4	.
CN(C)CC(=O)Nc1ccc2c(c1)[C@H]1C[C@@H](CC(=O)N3CCOCC3)O[C@H](CO)[C@H]1O2	0	.	2	.
CCOc1ccc(NC(=O)C2CC(=O)N3CCCN=C3S2)cc1 (configuration not stated)	15	+	.	0
Cc1cccc(-n2c(C)nc3cc(C(=O)NCCN4CCOCC4)ccc32)c1	1	.	7	.
C[C@H](CO)N1C[C@H](C)[C@@H](CN(C)C(=O)Cc2ccccc2)OCCCC[C@H](C)Oc2ccc(NC(=O)CCC(F)(F)F)cc2C1=O	2	.	46	.
COc1ccc(Cl)cc1NC(=O)c1ccco1	1	-3	-79	.
COc1ccccc1CNC(=O)C[C@H]1C[C@H]2c3cc(NC(=O)Cc4ccncc4)ccc3O[C@H]2[C@H](CO)O1	0	.	2	.
COc1ccc(S(=O)(=O)N(C)C[C@@H]2OCc3ccccc3-c3c(n(C)c4ccccc34)C(=O)N([C@@H](C)CO)C[C@@H]2C)cc1	1	.	12	.
C[C@H]1CCCCO[C@H](CN(C)C(=O)NC2CCCCC2)[C@@H](C)CN([C@@H](C)CO)C(=O)c2cc(NS(=O)(=O)c3ccc(Cl)cc3)ccc2O1	-6	.	.	.
CN(C)C(=O)C[C@@H]1CC[C@H]2[C@@H](COC[C@@H](O)CN2CC2CCCCC2)O1	-1	.	-1	.
CCOC(=O)C1(N(CC)CC)Sc2cc(C)ccc2NC1=O (configuration not stated)	9	127	-11	.
CCC(C)NC(=O)c1cnc2n(c1=O)CCS2 (configuration not stated)	-1	0	-12	.
O=C(C[C@H]1CC[C@@H]2[C@H](COC[C@H](O)CN2CC2CCCCC2)O1)NCc1ccc(Cl)cc1	-2	.	31	.
Cc1ccc(-n2cnc(=O)c3cccnc32)cc1	.	-22	.	.
CCC(C)(C)n1nnnc1C(c1ccc(OC)c(OC)c1)N1CCN(c2ccccc2)CC1 (configuration not stated)	5	-11	-32	.
C=CCNC(=O)[C@@H]1[C@H]2C(=O)O[C@H](c3ccccc3)[C@H](c3ccccc3)N2[C@H](c2ccc(O)cc2)[C@@]12C(=O)N(C(=O)OCCOC)c1ccc(C#Cc3ccc(OC)cc3)cc12	7	.	.	.
CN(C)c1ccc(C(CNS(=O)(=O)c2ccc([N+](=O)[O-])cc2)N2CCOCC2)cc1 (configuration not stated)	0	575*	6	0
CCCSC1=N/C(=C\c2ccc3c(c2)OCO3)C(=O)S1	.	-15	.	.
CCOc1ccc(-c2c(C(=O)N/N=C/c3ccncc3)nnn2-c2nonc2N)cc1	1	396*	4	1
C[C@@H]1CN([C@@H](C)CO)C(=O)c2cc(C#CCc3ccccc3)cnc2O[C@@H]1CN(C)Cc1cccnc1	13	.	-3	.
COc1ccccc1OCC(=O)NC1CCCc2ccccc21 (configuration not stated)	6	-3	8	.
COc1ccc(NC(=S)NC(=O)C2CCC2)cc1	36	555*	-26	-1
C[C@@H]1CCCCO[C@@H](CN(C)C(=O)C2CCCCC2)[C@@H](C)CN([C@@H](C)CO)C(=O)c2cc(NC(=O)c3ccccc3)ccc2O1	2	.	.	.
C[C@@H]1CN([C@@H](C)CO)C(=O)Cc2cc(NS(C)(=O)=O)ccc2O[C@H]1CN(C)Cc1ccncc1	-9	.	12	.
CCS(=O)(=O)N1CCCCN2[C@H](CO)[C@@H](c3ccc(C#Cc4ccccc4OC)cc3)[C@H]2C1	0	.	.	.
SMILES	Cneo AK release	Mot1-301 SUMO	Statin myotox sup	Mot1 SUMO dose
CC1=C(C(=O)N2CCOCC2)C(c2ccc(-c3ccccc3)cc2)NC(=S)N1 (configuration not stated)	3	-7	12	.
O=C(N[C@H]1CC[C@@H](CCNS(=O)(=O)c2ccc(F)cc2)O[C@H]1CO)C1CCOCC1	1	.	-13	.
CC12CCC(=O)N1C(C(=O)Nc1ccccc1F)CS2 (configuration not stated)	0	793*	4	1
COCC(=O)N(C)C[C@H]1Oc2ncc(C#Cc3cccnc3)cc2C(=O)N([C@H](C)CO)C[C@H]1C	-4	.	6	.
CCCCn1c(/N=C/c2ccc3c(c2)OCO3)nc2ccccc21	0	577*	9	-1
C(=N\Nc1nc(-c2cccnc2)nc2ccccc12)/c1ccccc1	-3	-1	.	.
CC(C)NC(=O)Nc1ccc2c(c1)CC(=O)N([C@@H](C)CO)C[C@@H](C)[C@H](CN(C)C(=O)Nc1ccccc1)O2	-2	.	-3	.
COc1ccc(C(=O)NCC(=O)Nc2ccccc2)cc1OC	0	449*	9	1
Cc1cc(NC(=O)c2ccc(N3C(=O)CCC3=O)cc2)no1	-1	701*	115*	0
CCOC(=O)C1(CCOc2ccccc2)CCN(Cc2cccc(OC)c2O)CC1	1	517*	-17	0
N#Cc1c(SCC(=O)Nc2nccs2)sc2c(O)cc(=O)[nH]c12	-1	7	10	.
COc1ccc(-c2nc(NC(=O)CCNC(=O)c3ccco3)sc2C)cc1	-2	368*	13	0
O=C(C[C@H]1CC[C@H]2[C@@H](COC[C@H](O)CN2C(=O)Nc2ccc(C(F)(F)F)cc2)O1)NC1Cc2ccccc2C1	-6	.	-78	.
C[C@H]1CN([C@@H](C)CO)C(=O)c2cc(NC(=O)C3CC3)ccc2O[C@H]1CN(C)C	-1	.	-12	.
C[C@@H]1CN([C@@H](C)CO)C(=O)Cc2cc(NC(=O)Cn3cnnn3)ccc2O[C@H]1CN(C)Cc1ccc(-c2ccccc2)cc1	2	.	8	.
Cn1nc(C(=O)NCCc2ccc(Cl)cc2)c2c1-c1ccccc1S(=O)(=O)C2	1	440*	-45	1
NC(=O)C1=C[C@@H](c2ccc(Br)cc2)C[C@@H](OCCCCO)O1	-2	554*	.	1
CCOC(=O)c1[nH]c2ccc(F)cc2c1NC(=O)CCN1CCSCC1	4	-29	60	.
COc1cccc(NC(=O)CNC(=O)c2ccc(F)cc2)c1	.	-18	.	.
CCC(=O)N1c2ccc(S(=O)(=O)N3CCN(CC)CC3)cc2CC1C (configuration not stated)	1	5	-4	.
Cc1cc(C)n(-c2nc(-c3cccc(Cl)c3)cs2)n1	-2	434*	-17	1
O=C(C[C@H]1CC[C@H]2[C@@H](COC[C@H](O)CN2Cc2nccs2)O1)NCc1ccc(F)cc1	0	.	0	.
C[C@@H]1CCCCO[C@@H](CN(C)Cc2ccc3c(c2)OCO3)[C@H](C)CN([C@H](C)CO)C(=O)c2cc(NC(=O)c3ccccc3)ccc2O1	-2	.	.	.
Cc1ccc(N(C(=O)CCl)C(C(=O)NC2CCCCC2)c2cccnc2)cc1C (configuration not stated)	.	369*	.	0
O=C(c1cc2ccccc2o1)N1CCN(C/C=C/c2ccccc2)CC1	3	541*	17	0
O=C(CCNC(=O)c1ccccc1)Nc1cccnc1	2	455*	0	1
CN=C(Nc1cccnc1)c1ccccc1	-1	421*	1	0
CN(C(=O)c1ccc(-c2nn(C)c(=O)c3ccccc23)cc1)C1CCCCC1	-4	736*	-27	0
C[C@H]1CN([C@@H](C)CO)S(=O)(=O)c2ccc(C#Cc3ccc(F)cc3)cc2O[C@@H]1CN(C)C(=O)CN(C)C	2	.	-21	.
O=C(COC(=O)c1ccco1)Nc1nc2c(F)c(F)c(F)cc2s1	1	5	-5	.
